The source of these data is ChEMBL document CHEMBL1133541, “Conformationally constrained butyrophenones with affinity for dopamine (D(1), D(2), D(4)) and serotonin (5-HT(2A), 5-HT(2B), 5-HT(2C)) receptors: synthesis of aminomethylbenzo[b]furanones and their evaluation as antipsychotics” (J Med Chem, 2000).

Bounds are passed on as bounds.

The target in assay [1] is T1, 5-hydroxytryptamine receptor 2A (Rattus norvegicus, UniProt P14842). Description: In vitro affinity against serotonin 5-hydroxytryptamine 2A receptor.
Assay [2] has as its target T2, 5-hydroxytryptamine receptor 2B (Rattus norvegicus, UniProt P30994). In words: Compound was evaluated for antagonism against serotonin (5-hydroxytryptamine 2B receptor ) receptor. It is filed as functional. To be noted: read-out: pA2 (converted). The method, boiled down:
(§1)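 Rat stomach fundus strips in modified Krebs solution, 37 °C, carbogen-aerated organ baths; serotonin cumulative concentration-response curves (0.01 nM-10 µM), runs alternating with and without antagonist, 60 min rest between. Antagonism expressed as pA2 (-log antagonist concentration maintaining response when agonist doubled); 3-4 replicate experiments.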

Assay [3] has as its target T3, 5-hydroxytryptamine receptor 2C (Homo sapiens) (UniProt P28335).
T3 sequence (whole entry): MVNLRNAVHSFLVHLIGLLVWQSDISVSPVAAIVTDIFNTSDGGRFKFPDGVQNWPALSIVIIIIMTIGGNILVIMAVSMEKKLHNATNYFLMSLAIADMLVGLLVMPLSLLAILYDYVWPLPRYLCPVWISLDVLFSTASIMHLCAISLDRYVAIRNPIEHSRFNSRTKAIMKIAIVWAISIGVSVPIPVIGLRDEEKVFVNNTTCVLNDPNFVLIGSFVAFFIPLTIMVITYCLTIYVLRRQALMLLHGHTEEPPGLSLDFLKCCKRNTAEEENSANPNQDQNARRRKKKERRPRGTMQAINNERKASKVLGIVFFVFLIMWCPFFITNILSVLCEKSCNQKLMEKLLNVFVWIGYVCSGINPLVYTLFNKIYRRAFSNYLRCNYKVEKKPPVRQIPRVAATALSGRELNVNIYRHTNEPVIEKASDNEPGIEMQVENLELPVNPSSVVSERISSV
Particulars: Bos taurus; 10e-6 M.

Assay [4] in a line: In vitro affinity against Dopamine receptor D4. On the set-up: species or system Bos taurus.
The test system of assay [5] is Mus musculus. In words: Antipsychotic activity was determined in mice or rat within 20-30 min of administration.
The target of assay [6] is D(1A) dopamine receptor (Rattus norvegicus, UniProt P18901). Description: In vitro affinity against Dopamine receptor D1.
Assay [7] deals with Mus musculus. In words: Effective dose administered in apomorphine induced climbing test in mice (in vivo). It is filed as functional.
For assay [8], the system named is Mus musculus. Description: Effective dose administered in catalepsy test in mice (in vivo). The assay is classed as functional. The method, boiled down: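 Mice (n = 6-12) tested 30 min after dosing: forepaws on one horizontal wire, hindpaws on another 6 cm away and 2 cm lower. Posture held over 30 s counted as catalepsy; ED50 by Litchfield-Wilcoxon method.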

Assay [9] concerns the target T1, 5-hydroxytryptamine receptor 2A. Description: In vitro affinity against serotonin ( 5-hydroxytryptamine 2A receptor ) receptor. The method, boiled down: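 Rat frontal cortex membranes (male Sprague-Dawley), preincubated 37 °C 15 min to remove endogenous 5-HT, in Tris-HCl pH 8.07 with 4 mM CaCl2 and 0.1% ascorbic acid. [3H]ketanserin competition in triplicate, 1 µM methysergide masking as required, 30 min at 37 °C; filtration on PEI-soaked GF/C, scintillation counting; two replicate experiments.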

Assay [10] has as its target T3, 5-hydroxytryptamine receptor 2C (Homo sapiens). Particulars: Bos taurus; 10e-6 M. This is another data set of the same source.
For assay [11], the system named is Mus musculus. Description: Effective dose administered in apomorphine induced climbing test in mice (in vivo); Value ranges from 0.8-1.44. The assay is classed as functional.
In assay [12] the target is T2, 5-hydroxytryptamine receptor 2B. In words: Compound was evaluated for antagonism against serotonin (5-hydroxytryptamine 2B) receptor. The assay is classed as functional. Particulars: read-out: pA2 (converted). The method, boiled down:
as §1

T2 sequence (P30994 whole entry): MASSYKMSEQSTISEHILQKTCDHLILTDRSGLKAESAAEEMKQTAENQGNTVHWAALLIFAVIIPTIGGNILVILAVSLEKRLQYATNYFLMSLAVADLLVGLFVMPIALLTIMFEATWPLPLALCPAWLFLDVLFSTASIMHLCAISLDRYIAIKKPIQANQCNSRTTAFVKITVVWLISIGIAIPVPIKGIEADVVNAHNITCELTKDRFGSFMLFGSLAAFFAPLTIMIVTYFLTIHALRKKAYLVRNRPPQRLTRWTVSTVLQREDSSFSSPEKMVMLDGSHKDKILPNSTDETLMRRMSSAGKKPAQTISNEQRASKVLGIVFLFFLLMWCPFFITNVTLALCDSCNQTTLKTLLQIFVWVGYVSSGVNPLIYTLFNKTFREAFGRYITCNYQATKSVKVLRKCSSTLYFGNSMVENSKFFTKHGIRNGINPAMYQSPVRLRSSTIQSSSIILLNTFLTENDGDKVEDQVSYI
T1 sequence (P14842 whole entry): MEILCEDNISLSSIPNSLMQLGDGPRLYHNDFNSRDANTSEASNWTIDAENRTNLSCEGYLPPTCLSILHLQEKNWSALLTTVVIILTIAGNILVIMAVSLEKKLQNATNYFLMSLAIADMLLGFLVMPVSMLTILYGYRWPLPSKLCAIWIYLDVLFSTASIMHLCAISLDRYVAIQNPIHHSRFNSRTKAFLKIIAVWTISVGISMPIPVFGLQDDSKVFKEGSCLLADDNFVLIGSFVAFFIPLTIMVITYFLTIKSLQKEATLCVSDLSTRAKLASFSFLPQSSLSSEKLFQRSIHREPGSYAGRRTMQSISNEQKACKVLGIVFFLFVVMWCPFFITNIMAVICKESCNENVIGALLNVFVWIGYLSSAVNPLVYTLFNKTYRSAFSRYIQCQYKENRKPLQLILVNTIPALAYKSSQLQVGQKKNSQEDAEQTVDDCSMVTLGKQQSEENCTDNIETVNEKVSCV
D(1A) dopamine receptor, sequence (P18901 whole entry): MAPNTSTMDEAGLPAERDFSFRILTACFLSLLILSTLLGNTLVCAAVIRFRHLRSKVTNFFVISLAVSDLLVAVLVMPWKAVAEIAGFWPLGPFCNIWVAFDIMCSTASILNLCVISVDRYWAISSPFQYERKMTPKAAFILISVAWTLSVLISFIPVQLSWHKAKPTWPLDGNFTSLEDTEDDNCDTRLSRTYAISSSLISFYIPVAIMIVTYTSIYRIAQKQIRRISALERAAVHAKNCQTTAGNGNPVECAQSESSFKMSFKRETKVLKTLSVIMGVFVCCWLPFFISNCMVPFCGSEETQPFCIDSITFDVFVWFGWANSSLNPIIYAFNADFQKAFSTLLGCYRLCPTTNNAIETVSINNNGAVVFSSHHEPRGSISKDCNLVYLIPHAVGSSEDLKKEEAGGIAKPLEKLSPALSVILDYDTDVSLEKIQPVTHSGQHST

Take `O=C(CCCCN1CCN(CC2CC(=O)c3ccoc3C2)CC1)c1ccc(F)cc1` (stereo not given): the affinity in assay [1], expressed as Ki, was 1260 nM. In [2], the Kb is 589 nM. This compound yielded an Inhibition in [3] of 44.3%.
Turning to `O=C1CC(CN2CCC(c3noc4cc(F)ccc34)CC2)Cc2occc21` (stereo not given), in assay [4], the “Log Ki” value is on record as -7.68. Besides, the values for the ED50 in [5], in assay [7] and in assay [8] were 0.48 mg/kg, 0.34 mg/kg and 3.84 mg/kg, respectively. The Ki is 28.8 nM in assay [6] and 10.7 nM in [1]. Moreover, in assay [2], the Kb was 245 nM.
As to `COc1ccccc1N1CCN(CC2CC(=O)c3ccoc3C2)CC1` (stereo not given), the affinity in [1] corresponds to a Ki of 2290 nM. For the same compound, the Kb in assay [2] was 646 nM.
As to `O=C1CC(CN2CCN(c3ccccc3)CC2)Cc2occc21` (stereo not given), the Kb in assay [2] was greater than 100000 nM. In [9], the Ki was 21.9 nM.
The compound `O=C1CC(CN2CCN(c3ccccn3)CC2)Cc2occc21` (stereo not given) had a Ki in [1] of 8320 nM. In addition, in [2], the Kb was 3470 nM.
Turning to `O=C(CCCN1CCN(CC2CC(=O)c3ccoc3C2)CC1)c1ccc(F)cc1` (stereo not given), the Inhibition in assay [10] was determined as 3.7%. The compound further showed an inhibition constant Ki in assay [1] of 955 nM. Besides, in [2], the Kb is 437 nM.
On to `O=C(CCCN1CCC(O)(c2ccc(Cl)cc2)CC1)c1ccc(F)cc1` [HALOPERIDOL], for which the “Log Ki” value in assay [4] is -8.2.
As to `O=C1CC(CN2CCN(c3ncccn3)CC2)Cc2occc21` (stereo not given), in assay [1], the Ki was greater than 100000 nM. Further, the Kb in assay [2] is 1820 nM.
Regarding `CN1CCN(C2=Nc3cc(Cl)ccc3Nc3ccccc32)CC1` [CLOZAPINE], in [4], the “Log Ki” value was -7.42.
On to `O=C1CC(CN2CCC(C(=O)c3ccc(F)cc3)CC2)Cc2occc21` (stereo not given), for which, in assay [4], the “Log Ki” value is reported as -7.04. The 50% effective dose (ED50) in [5] was 1.21 mg/kg; in assay [11], 0.95 mg/kg; in assay [8], 3.44 mg/kg. Besides, the Ki in assay [6] was 195 nM; in assay [9] it was 51.3 nM. For the same compound, the Kb in assay [12] is 195 nM.

The term Ki denotes the equilibrium dissociation constant of an inhibitor or competing ligand from its target. High values mean lower affinity, low ones higher affinity. A word on the Inhibition: it is the change of the read-out against control, counted positive when it falls. Low readings indicate little suppression, high ones strong suppression. What is called ED50 is the dose at which the effect has come halfway, by size or by number of responders.
